Screening results from PubChem BioAssay.
CSC inhib = cancer stem cell viability inhibitors, primary screen, luminescence; cancer stem cell-like cells viability; inhibition, % at 7.5 µM; actives 1.1% (n = 300,000); in the data active means inhibition above about 75%; inconclusive means no clear call, values can overlap the other calls; tested in HMLE shEcad cells
Mdm2 MdmX PPI = inhibitors of human Mdm2-MdmX association, primary screen, cell-based, luminescence, split luciferase, SaOS-2, uHTS. Protein Mdm4 (Homo sapiens) + E3 ubiquitin-protein ligase Mdm2 (Homo sapiens), …. inhibition, % at 8 µM. actives 3% (n = 330,000). SaOS-2 split-luciferase Mdm2/MdmX complementation;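 active means inhibition of at least 50% at 8 µM in the primary screen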
Target sequence (O15151 whole entry, looked up): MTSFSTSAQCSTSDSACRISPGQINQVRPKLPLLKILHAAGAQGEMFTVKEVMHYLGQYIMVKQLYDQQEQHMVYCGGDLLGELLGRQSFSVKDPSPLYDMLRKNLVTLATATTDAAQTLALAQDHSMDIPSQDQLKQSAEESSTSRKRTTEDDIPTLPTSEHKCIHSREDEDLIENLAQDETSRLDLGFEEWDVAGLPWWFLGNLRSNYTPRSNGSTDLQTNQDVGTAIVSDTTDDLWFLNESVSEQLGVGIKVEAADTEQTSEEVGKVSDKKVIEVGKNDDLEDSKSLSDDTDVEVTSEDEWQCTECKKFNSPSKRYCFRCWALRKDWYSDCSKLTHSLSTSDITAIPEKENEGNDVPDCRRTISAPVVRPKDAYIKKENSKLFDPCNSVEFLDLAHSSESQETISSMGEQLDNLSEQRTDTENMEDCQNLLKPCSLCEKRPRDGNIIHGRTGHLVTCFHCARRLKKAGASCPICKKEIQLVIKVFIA
Target sequence (Q00987 whole entry, looked up): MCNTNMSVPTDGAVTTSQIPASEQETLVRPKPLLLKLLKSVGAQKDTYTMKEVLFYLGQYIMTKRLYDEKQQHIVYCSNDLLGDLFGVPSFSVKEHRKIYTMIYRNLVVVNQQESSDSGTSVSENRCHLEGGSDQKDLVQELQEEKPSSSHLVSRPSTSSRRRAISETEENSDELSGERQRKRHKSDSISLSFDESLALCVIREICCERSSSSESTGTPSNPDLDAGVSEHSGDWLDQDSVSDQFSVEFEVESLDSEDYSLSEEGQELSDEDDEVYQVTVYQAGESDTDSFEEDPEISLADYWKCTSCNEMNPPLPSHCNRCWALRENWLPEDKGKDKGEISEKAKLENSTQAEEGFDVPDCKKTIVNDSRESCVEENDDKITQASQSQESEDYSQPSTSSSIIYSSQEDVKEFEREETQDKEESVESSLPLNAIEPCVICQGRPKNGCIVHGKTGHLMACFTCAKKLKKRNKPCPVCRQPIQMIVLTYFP
aSyn 5UTR inh = MLPCN primary screen, SNCA 5' untranslated region; alpha-synuclein 5'UTR reporter, inhibitor activity; inhibition, % (tested at 7.5 µM); actives 0.82% (n = 300,000); AID 1813, 2009; in the data active means inhibition above about 60%; inconclusive means no clear call, values can overlap the other calls;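 further: H4 neuroglioblastoma cells stably carrying SNCA 5'UTR luciferase fusion; 0% = DMSO wells and 100% = positive control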
SKKanGAS inh = S. pyogenes SKKanGAS growth inhibitors in kanamycin, primary screen, streptokinase expression inhibitor project, SKKanGAS strain, BacTiter-Glo luminescence; 6 h; inhibition, % at 7.5 µM; actives 1.3% (n = 300,000);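 active means mean replicate score, as percent of positive control median, at least 50; inconclusive means mean below 50 but one replicate at or above 50; inactive means mean and every replicate below 50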;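 further: strain carries kanamycin resistance gene driven by streptokinase promoter and grows in 40 µg/ml kanamycin; loss of luminescence reflects streptokinase promoter inhibition or plain growth inhibition; 0% = median of DMSO wells and 100% = positive control at its reference dose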
T cruzi inh = inhibitors of intracellular T. cruzi growth, primary screen, luminescence, NIH3T3 host cells | T. cruzi beta-gal in NIH3T3, 90 h | inhibition, % (concentration not given with the values) | actives 1.4% (n = 300,000);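 active means mean inhibition across valid replicates above about 55%, limit read from the data; inconclusive means mean below that limit but half or more replicates reach it; inactive means mean below it, under half of replicates reach it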;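 further: signal also drops with host cell toxicity which is not excluded here; 0% = plate median of DMSO wells and 100% = zero luminescence signal; higher percent means less beta-gal luminescence so fewer parasites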
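Read-out: Parasite load inhibition, % | Test system: Mouse NIH/3T3 fibroblasts infected with β-gal-expressing T. cruzi Tulahuen C4 | Amount: 5,000 cells/well | Medium: DMEM, 2% fetal bovine serum | Signal: GalScreen β-gal luminescence, detergent lysis, 60 min | Timing: 3 h attach, ≥90 h co-culture | Also added: Tulahuen C4 trypomastigotes, 5000/well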
Mdm2-MdmX conf = Mdm2-MdmX complex disruptors, retested hits, confirmation, luminescence, single concentration; shares compounds with Mdm2 MdmX PPI; actives 55% (n = 10,000); inhibition, % at 8 µM; Mdm2-MdmX binding, luminescent assay; in the data active means inhibition above about 40%
FLuc counter = full-length luciferase signal inhibition, confirmation, counter-screen for Mdm2/MdmX interaction inhibitor project, cell-based, single concentration, SaOS-2. shares compounds with Mdm2 MdmX PPI. SaOS-2 full-length luciferase counterscreen, luminescence. inhibition, % at 8 µM. actives 77% (n = 6,200);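 active means mean inhibition at 8 µM reaching about 37%, which flags the compound as non-specific, limit read from the data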;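 further: p53-null SaOS-2 cells with luciferase driven by a doxycycline-inducible promoter; compound on cells about two nights before reading with doxycycline added after day one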
* marks the source's active call; other numbers are inactive results; ? = inconclusive; nt = not tested or not shown. Most compounds without a hit are left out; they make up all but 5.4% or so of the library.

SMILES | CSC inhib | Mdm2 MdmX PPI | aSyn 5UTR inh | SKKanGAS inh | T cruzi inh | Mdm2-MdmX conf | others
Cc1cccc(C)c1NC(=O)CN(C)C(C)C(=O)NCC(=O)Nc1ccc(F)c(F)c1F (stereo unspecified) | -5 | 8 | nt | nt | nt | nt
CN1CCN(c2ccccc2NC(=O)c2ccc(N3CCCC3)c([N+](=O)[O-])c2)CC1 | nt | -4 | -22 | 0 | 45 | nt
COc1cc(NC(=O)c2ccc(Cl)cc2Cl)ccc1-c1cc2ccccc2oc1=O | 4 | 57* | 46 | 8 | -9 | 26
CC(=O)c1cccc(NC(=O)Nc2ccc3c(c2)N(C)C(=O)CS3)c1 | -4 | 51* | 17 | 12 | -9 | 20
COc1ccc(-c2ccc3oc(-c4ccc(OC)cc4)c(C#CC4(O)CCCCC4)c3c2)cc1 | 77* | 70* | 35 | 32 | 32 | 32
O=C(NCc1ccccc1F)c1ccc2c(c1)OCO2 | -6 | -40 | -37 | -5 | -14 | nt
O=C(NN=Cc1ccc(O)cc1O)c1ccccc1NS(=O)(=O)c1cccs1 | -5 | 55* | nt | nt | nt | 38 | FLuc counter=47*
CC(C)(C)OC(=O)[C@H](Cc1ccccc1)NC(=O)c1nc[nH]c1C(=O)N[C@@H](Cc1ccccc1)C(=O)OC(C)(C)C | -4 | 86* | 22 | 70* | 40 | 13
Clc1ccc(-c2n[nH]c3c2CCCC3)cc1 | -11 | -3 | -70 | -6 | 12 | nt
Cc1noc(NS(=O)(=O)c2ccc(NC(=O)c3ccccc3NS(=O)(=O)c3ccc(F)cc3)cc2)c1C | -22 | 18 | nt | nt | nt | nt
CCSc1n[nH]c2nc3c(c(=O)n12)C1(CCCCC1)Cc1ccccc1-3 | 5 | 6 | -12 | -6 | -6 | nt
Nc1nc(SCC(=O)Nc2ncc(Cl)cc2Cl)n[nH]1 | nt | 4 | nt | nt | nt | nt
O=C1c2ccccc2C(=O)N1Cc1ccc2c(c1)OCO2 | -15 | 5 | -10 | -1 | -1 | nt
CCOc1cc(N2CCOCC2)c(OCC)cc1NC(=O)c1nn(CC)c(=O)c2ccccc12 | nt | 86* | nt | nt | nt | 49* | FLuc counter=87*
COc1cccc(N2C(=O)CC(N3CCC(C(N)=O)(N4CCCCC4)CC3)C2=O)c1 (stereo unspecified) | -4 | 8 | 24 | -2 | -12 | nt
CN(C)C(=O)c1ccc(NC(=O)c2cc(-c3ccco3)nc3ccccc23)cc1 | -3 | 2 | 1 | 7 | -8 | nt
COC(=O)[C@]1(Cc2ccccc2)N[C@H](c2ccc(-c3cccc(Cl)c3)cc2)[C@@H]2C(=O)N(C)C(=O)[C@@H]21 | -1 | 55* | 36 | 21 | 48 | 36 | FLuc counter=74*
CCOc1ccc(Oc2c(/C=N/NC(N)=O)c(C)nn2-c2ccccc2)cc1 | -4 | 6 | 26 | -11 | -11 | nt
CSc1ncccc1C(=O)OCc1cccc([N+](=O)[O-])c1 | -19 | 12 | -22 | 1 | -2 | nt
CCC(C)[C@H](NC(=O)C1CC(=O)N(c2ccc3c(c2)OCCO3)C1)C(=O)N1CCCCC1 (stereo partly specified) | -4 | 25 | 0 | -5 | -12 | nt
O=C(O)C1C2C=CC(C2)C1C(=O)NCc1cccnc1 (stereo unspecified) | -6 | 21 | -24 | 2 | 1 | nt
CCOC(=O)C(=O)N/N=C/c1ccc(F)cc1 | -1 | 7 | -8 | 1 | -24 | nt
COc1ccc(OCc2cc(C(=O)NC3Cc4ccccc4C3)no2)c(Cl)c1 | 37 | 52* | 27 | 0 | -21 | 70* | FLuc counter=72*
O=C(CN1C(=O)NC2(CCCCC2)C1=O)Nc1ccc(Cl)cc1 | -6 | 0 | nt | nt | nt | nt
COC(=O)[C@@H]1Cc2c([nH]c3ccccc23)C(C)(C)N1C(=O)CCl | 11 | 100* | ? | -2 | 63* | 98* | FLuc counter=17
SMILES | CSC inhib | Mdm2 MdmX PPI | aSyn 5UTR inh | SKKanGAS inh | T cruzi inh | Mdm2-MdmX conf | others
C(=N\Nc1nc2ccccc2s1)/c1ccccn1 | 94* | 94* | 101* | 75* | 39 | 95* | FLuc counter=48*
CCCCN1C(=O)C(=O)c2cc(Cl)ccc21 | 33 | 54* | nt | nt | nt | 20
CN1CCN(S(=O)(=O)c2ccc(Sc3nnnn3-c3ccccc3)c([N+](=O)[O-])c2)CC1 | 46 | 88* | -22 | -3 | -20 | 77* | FLuc counter=56*
COc1ccccc1-c1cc(C(F)(F)F)nc(S(=O)(=O)CCCC(=O)N2CCCCC2C)n1 (stereo unspecified) | 65 | 97* | -50 | -4 | -43 | 69* | FLuc counter=20
CCCC1=Nc2cc(C(=O)NCCCOC(C)C)ccc2Sc2ccccc21 | 66 | 50* | 11 | -13 | 30 | 66* | FLuc counter=71*
Nc1ccc(O)c2c1C(=O)c1ccccc1C2=O | -9 | 20 | -18 | 4 | 8 | nt
COc1cccc(NC(=O)Nc2nnc(-c3ccccc3SCc3ccccc3)s2)c1 | 0 | 53* | nt | -5 | nt | 33
N#Cc1ccccc1NC(=O)COc1ccccc1C(=O)Nc1ccccc1 | 4 | -30 | nt | nt | nt | nt
Cn1cccc1CC(=O)N/N=C/C=C/c1ccco1 | -5 | 10 | -8 | 3 | -8 | nt
COc1ccccc1N1CCN(c2ccc3cc(S(=O)(=O)N4CCCCC4)ccc3n2)CC1 | nt | 51* | -7 | 0 | 34 | 6
NS(=O)(=O)c1ccc(CCNC(=O)c2cnccn2)cc1 | -7 | 1 | 2 | -1 | 4 | nt
Oc1ccccc1-c1cc(C(F)(F)C(F)F)nc(-c2ccccc2)n1 | 0 | 11 | nt | 6 | nt | nt
O=C(CSc1nc(-c2ccc(F)cc2)cc(C(F)(F)F)n1)Nc1ccc2c(c1)OCO2 | 13 | 61* | 24 | -7 | 3 | 37 | FLuc counter=75*
CCCCC(CC)CN=C(N)NC(N)=NCCCCCCN=C(N)NC(N)=NCC(CC)CCCC (stereo unspecified) | 103* | 99* | nt | nt | nt | 86* | FLuc counter=15
Cc1ccc2c(c1)[C@H]1[C@H](CO2)[C@H](c2ccccc2)[C@]2(C)C(=O)Nc3cc(F)ccc3C(=O)N12 | nt | 58* | nt | nt | nt | 30
C=C(C)COc1ccc(-c2[nH]ncc2-c2ccc(OC)c(OC)c2)c(O)c1 | 92* | 66* | -13 | 2 | -1 | 60* | FLuc counter=56*
CCCCOC(=O)Cn1c(=O)c2c(nc(Br)n2Cc2ccccc2)n(C)c1=O | -3 | 1 | -5 | 4 | 7 | nt
CCn1c(=O)c(CCC(=O)N2CCOCC2)c(C)c2c(C)nn(-c3ccccc3)c21 | -1 | 62* | 33 | 4 | 15 | 33
